Converted amounts (≈) assume the structure as drawn. The source made the active and inactive calls.
Legend:
L5178Y = assay: Cytotoxicity against mouse L5178Y cells by MTT assay; type: functional; details: read-out: ED50 (the source's name)
PC-12 = assay: Cytotoxicity against rat PC12 cells by MTT assay; type: functional, cell-based
HeLa = assay: Cytotoxicity against human HeLa cells by MTT assay; type: functional, cell-based
Staphylococcus aureus [1] = assay: Antimicrobial activity against Staphylococcus aureus ATCC 25923 at 5 ug/disk after 24 hrs; type: functional
How it was run: (§1)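 Agar plate disk diffusion: disks impregnated with test sample (5 or 10 µg per disk) placed on agar plates previously inoculated with the organism, with solvent controls. Plates incubated 24 h at 37 °C. Read-out is the diameter (mm) of the clear inhibition zone around the disk. A sample is scored active when the zone exceeds 7 mm.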

Bacillus subtilis [2] = assay: Antimicrobial activity against Bacillus subtilis DSM 2109 at 5 ug/disk after 24 hrs; type: functional; details: for zone of inhibition at 5 µg/disc: DSM 2109, 24 h, read-out: IZ
How it was run: (§2)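 Agar plate disk diffusion: disks impregnated with sample (5 or 10 µg per disk) placed on agar plates pre-inoculated with the test organism; solvent controls run against each organism. Plates incubated at 37 °C for 24 h, then clear inhibition zones around the disk measured in mm; sample scored active when zone exceeded 7 mm.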

Escherichia coli [3] = assay: Antimicrobial activity against Escherichia coli DSM 10290 at 5 ug/disk after 24 hrs; type: functional; how it was run: as §1
Candida albicans [4] = assay: Antimicrobial activity against Candida albicans at 5 ug/disk after 24 hrs; type: functional; how it was run: as §2
Cladosporium herbarum [5] = assay: Antimicrobial activity against Cladosporium herbarum DSM 63422 at 5 ug/disk after 24 hrs; type: functional, organism-based; how it was run: as §2
Bacillus subtilis [6] = assay: Antimicrobial activity against Bacillus subtilis DSM 2109 at 10 ug/disk after 24 hrs; type: functional; details: DSM 2109, 24 h, read-out: IZ; how it was run: as §2
Escherichia coli [7] = assay: Antimicrobial activity against Escherichia coli DSM 10290 at 10 ug/disk after 24 hrs; type: functional; details: for zone of inhibition at 10 µg/disc: DSM 10290, 24 h, read-out: IZ; how it was run: as §2
Candida albicans [8] = assay: Antimicrobial activity against Candida albicans at 10 ug/disk after 24 hrs; type: functional; details: read-out: IZ; how it was run: as §2
Cladosporium herbarum [9] = assay: Antimicrobial activity against Cladosporium herbarum DSM 63422 at 10 ug/disk after 24 hrs; type: functional; details: for zone of inhibition at 10 µg/disc: DSM 63422, 24 h, read-out: IZ; how it was run: as §2
Staphylococcus aureus [10] = assay: Antimicrobial activity against Staphylococcus aureus ATCC 25923 at 10 ug/disk after 24 hrs; details: for zone of inhibition at 10 µg/disc: ATCC 25923, 24 h, read-out: IZ
Cladosporium herbarum [11] = assay: Antimicrobial activity against Cladosporium herbarum DSM 63422 by serial dilution assay; type: functional

Compound	EC50 (L5178Y) [µg/mL]	Activity (PC-12)	Activity (HeLa)	Activity (Staphylococcus aureus [1])	Activity (Escherichia coli [3])	Activity (Cladosporium herbarum [5])	zone of inhibition at 10 µg/disc (Bacillus subtilis [6]) [mm]	zone of inhibition at 10 µg/disc (Candida albicans [8]) [mm]	zone of inhibition at 10 µg/disc (Cladosporium herbarum [9]) [mm]	zone of inhibition at 10 µg/disc (Staphylococcus aureus [10]) [mm]	Activity (Candida albicans [4])	zone of inhibition at 10 µg/disc (Escherichia coli [7]) [mm]	also measured
CC(=O)[C@]1(CC/C(C)=C/CC/C(C)=C/CCC2=CC(=O)OC2O)[C@@H](O)CCC1(C)C (stereo not given in full) [ACANTHOLIDE D]	> 10	inactive	inactive										
CC(=O)[C@]1(CC/C(C)=C/CC/C(C)=C/CCC2=CC(=O)OC2O)[C@H](O)CCC1(C)C (stereo not given in full) [ACANTHOLIDE E]	7 (≈ 16.7 µM)	inactive	inactive										
COC1OC(=O)C=C1CC/C=C(\C)CC/C=C(\C)CCC1=C(C)CCCC1(C)C (stereo not given)	0.7 (≈ 1.75 µM)	inactive	inactive	inactive	inactive	inactive	9	9	15	10			zone of inhibition at 5 µg/disc (Bacillus subtilis [2]): 7 mm; zone of inhibition at 5 µg/disc (Candida albicans [4]; read-out: IZ): 9 mm; Activity (Escherichia coli [7]): inactive
CCOC1OC(=O)C=C1CC/C=C(\C)CC/C=C(\C)CCC1=C(C)CCCC1(C)C (stereo not given)	> 100	inactive	inactive	inactive	inactive	inactive	7	9			inactive	12	Activity (Bacillus subtilis [2]): inactive; Activity (Cladosporium herbarum [9]): inactive; Activity (Staphylococcus aureus [10]): inactive
NYSTATIN													MIC (Cladosporium herbarum [11]): 1.06 µg/mL
CC1=C(CC/C(C)=C/CC/C(C)=C/CCC2=CC(=O)OC2O)C(C)(C)CCC1=O (stereo not given) [ACANTHOLIDE B]	> 10	inactive	inactive	inactive	inactive	inactive	12	10	10	10	inactive	9	Activity (Bacillus subtilis [2]): inactive
CC1=C(CC/C(C)=C/CC/C(C)=C/CCC2=CC(=O)OC2O)C(C)(C)CCC1 (stereo not given) [LUFFARIELLOLIDE]	3.3 (≈ 8.54 µM)	inactive	inactive			inactive	12	10	20	11	inactive	10	zone of inhibition at 5 µg/disc (Staphylococcus aureus [1]; ATCC 25923, 24 h, read-out: IZ): 7 mm; zone of inhibition at 5 µg/disc (Bacillus subtilis [2]): 7 mm; zone of inhibition at 5 µg/disc (Escherichia coli [3]; DSM 10290, 24 h, read-out: IZ): 7 mm; MIC (Cladosporium herbarum [11]): 10.4 µg/mL (≈ 26.9 µM)

Source: ChEMBL document CHEMBL1148940, “New luffariellolide derivatives from the Indonesian sponge Acanthodendrilla sp” (2004)
